These results are taken from ChEMBL document CHEMBL2440065, “Identification of a novel benzoxazolone derivative as a selective, orally active 18 kDa translocator protein (TSPO) ligand” (J Med Chem, 2013).

For data set [1], the system named is Mus musculus. Briefly: Neurotoxicity in ddY mouse assessed as reduction in locomotor activity at 10 to 100 mg/kg, po after 1 hr. In kind it is toxicity, organism-based. Set-up: dose 10-100 mg/kg, route oral. The following applies: in vivo.
The nature of data set [2]: Ratio of drug level in brain to blood in rat at 10 mg/kg, po. The format is ADME, organism-based. Also on record: dose 10 mg/kg, route oral. Put shortly:
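Rats dosed orally at 10 mg/kg (HCl salt); brain and blood drug concentrations measured and expressed as brain/blood ratio.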

Data set [3] relates to Mus musculus. Briefly: Neurotoxicity in ddY mouse assessed as motor impairment at 10 to 100 mg/kg, po after 1 hr by horizontal rotarod test. Also on record: dose 10-100 mg/kg, route oral. The following applies: in vivo. In kind it is toxicity, organism-based. A general note: In the rotarod test animals must keep their balance on a rotating rod.
For data set [4], the system named is Mus musculus. Briefly: Neurotoxicity in ddY mouse assessed as elongation of hexobarbital-induced sleep at 300 mg/kg, po after 1 hr relative to diazepam. In kind it is toxicity, organism-based. Also on record: dose 300 mg/kg, route oral. The following applies: in vivo.
Data set [5] concerns Rattus norvegicus. Nature of the data set: Neurotoxicity in Wistar rat assessed as memory impairment at 3 to 30 mg/kg, po after 1 hr by passive avoidance test. In kind it is toxicity, organism-based. Also on record: dose 3-30 mg/kg, route oral. The following applies: in vivo.
Data set [6] deals with Mus musculus. Nature of the data set: Neurotoxicity in ddY mouse assessed as reduction in locomotor activity at 3 to 30 mg/kg, po after 1 hr. The format is toxicity, organism-based. Set-up: dose 3-30 mg/kg, route oral. The following applies: in vivo.
For data set [7], the system named is Rattus norvegicus. Briefly: Neurotoxicity in Wistar rat assessed as memory impairment at 1 to 30 mg/kg, po after 1 hr by passive avoidance test. The format is toxicity, organism-based. Also on record: dose 1-30 mg/kg, route oral. The following applies: in vivo.
Data set [8] deals with Mus musculus. Briefly: Neurotoxicity in ddY mouse assessed as motor impairment at 3 to 30 mg/kg, po after 1 hr by horizontal rotarod test. The following applies: in vivo. The format is toxicity, organism-based. Set-up: dose 3-30 mg/kg, route oral.
Data set [9] has as its system Mus musculus. Nature of the data set: Neurotoxicity in ddY mouse assessed as elongation of hexobarbital-induced sleep at 0.3 to 3 mg/kg, po after 1 hr. Also on record: dose 0.3-3 mg/kg, route oral. The format is toxicity, organism-based. The following applies: in vivo.

The term Kp denotes the ratio of the level in a tissue or fluid to that in plasma or blood.

For `CN(C(=O)Cn1c(=O)oc2ccc(-c3cccnc3)cc21)c1ccc(C(F)(F)F)cc1.Cl`, the Activity result with Mus musculus [1], with Mus musculus [3], with Mus musculus [4] and in the data set with Rattus norvegicus [5] was “Non-toxic” each time. Besides, in data set [2], the partition ratio (Kp) is 1.2.
In the case of `CN1C(=O)CN=C(c2ccccc2)c2cc(Cl)ccc21` [DIAZEPAM], the Activity result with Mus musculus [6], in the data set on Rattus norvegicus [7], in the data set on Mus musculus [8] and in the data set with Mus musculus [9] was “Toxic” each time.
